From the EternaBench riboswitch data

Test system: MS2 coat protein
Assay: apparent Kd, MS2 coat protein; higher = weaker binding; RNA-MaP array; FMN 200 µM where present
Method in brief: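 On Illumina sequencing-chip clusters, designs were transcribed by stalled E. coli RNA polymerase and titrated with SNAP-549-labelled MS2 coat protein (0.7 or 1.5 nM, doubling to 3 µM), without and then with constant ligand, in 100 mM Tris-HCl pH 7.5, 80 mM KCl, 4 mM MgCl2, BSA, DTT, yeast tRNA and Tween-20. Apparent Kd is the median of filtered per-cluster curve fits to green signal normalised to red-channel RNA signal and control-cluster median Fmax.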

[1] = designed as: OFF switch for flavin mononucleotide, no ligand
[2] = ligand present: flavin mononucleotide, designed as: OFF switch for flavin mononucleotide
[3] = designed as: ON switch for flavin mononucleotide, no ligand
[4] = ligand present: flavin mononucleotide, designed as: ON switch for flavin mononucleotide

Sequence: CCCACGAAAGUCGAACGAUGUAGCAGAAGGACAAUAACAUGACAUGAGGAUCACCCAUGUGCCAUGUAGGAUAUGCUACAUGGG
- apparent Kd [1]: 8.24 nM
- apparent Kd [2]: 7.14 nM

Sequence: CCCACGUGUGCAGGAUAUCCCACGAGCACAACAUGAGGAUCACCCAUGUACCUGAGUCUCGGAACGGAGAAGGGUACAUGUUAU
- apparent Kd [3]: 72.4 nM
- apparent Kd [4]: 69.1 nM

Sequence: CCCGACUAGAAGUCGGUACGGAGGAGAAGGCGCCUCCUGGGUCCACAUGAGGAUCACCCAUGUGGCGAGGAUAUCCUCAGUUUU
- apparent Kd [1]: 14.2 nM
- apparent Kd [2]: 74 nM

Sequence: CCCGAGUUAGGAUAUCGGACUGGCCCGCACAGGCUAGCAAUUGAGAAGGAACAUGAGGAUCACCCAUGUGAGUA
- apparent Kd [1]: 24.2 nM
- apparent Kd [2]: 61.6 nM

Sequence: CCCGCCCGCCCGCACGCGGAGCGACGAGAAGGUACACAUGAGGAUCACCCAUGUCGAGUGGGAGGUAAGGAUAUUGGACGGCGG
- apparent Kd [3]: 106 nM
- apparent Kd [4]: 93.3 nM

Sequence: CCCGUGUUAGGAUAUACGGCACACCCACAAACGGGUAUAUAGUAGAAGGAACAUGAGGAUCACCCAUGUAAAAC
- apparent Kd [1]: 20.2 nM
- apparent Kd [2]: 46.5 nM

Sequence: CCCUCACAUGAGGAUCACCCAUGUCAGGAUAUCUAGUCAGACAGUAUAGCACUGCUGAAGAGAAGGGACGUAAA
- apparent Kd [1]: 16.4 nM
- apparent Kd [2]: 20 nM

Sequence: CCCUCACAUGAGGAUCACCCAUGUCAGGAUAUCUAGUCAGACAGUGUAGCACUGCUGAAGAGAAGGGACGUAAA
- apparent Kd [1]: 16.9 nM
- apparent Kd [2]: 19.4 nM

Sequence: CCCUGAUCGAGAGGUAGGAGUGGUAGAAGGCGACCGGUGCCAGAUGACAUGAGGAUCACCCAUGUCGAGGAUAUACCACAGAAU
- apparent Kd [1]: 7.6 nM
- apparent Kd [2]: 11.5 nM

Sequence: CCGAAACCUCAGAAGGACCACAUGAGGAUCACCCAUGUCAAGCAAAACGGUAGGAUAUGAGGGAAAAGUCAAUAUACCCGACAG
- apparent Kd [3]: 11.3 nM
- apparent Kd [4]: 4.9 nM

Sequence: CCGAAUAUGCAGGAUAUCGUAUAGGAAACUAUACGAGAAGGGUAAACAUGAGGAUCACCCAUGUUCCUUAACGG
- apparent Kd [1]: 20.8 nM
- apparent Kd [2]: 19.2 nM

Sequence: CCGCAAAUGGAGGAUAUCGUAUCGGAUACGAUACGAGAAGGCUAAACAUGAGGAUCACCCAUGUGUCCUAGCGG
- apparent Kd [1]: 14 nM
- apparent Kd [2]: 15.5 nM

Sequence: CCGGAAAUGCAGGAUAUCGUAUCGGAUACGAUACGAGAAGGGUAUACAUGAGGAUCACCCAUGUGUCCUCCCGG
- apparent Kd [1]: 38.3 nM
- apparent Kd [2]: 109 nM

Sequence: CCGGAUAUGCAGGAUAUCGUAUCGGAUACGAUACGAGAAGGGUAUACAUGAGGAUCACCCAUGUGUCCUACCGG
- apparent Kd [1]: 22.8 nM
- apparent Kd [2]: 31.5 nM

Sequence: CCGGCGGGAGGAUAUACAUGAGGAUCACCCAUGUGCUUCAGCUAGGAGACUAGCAUUGGUAGAAGGCCCGCCGG
- apparent Kd [1]: 19 nM
- apparent Kd [2]: 160 nM

Sequence: CCGGGCUAGGAGAAGGGCUAGAGUGUGAUAUAUUUGCCCGCGAGCACAUGAGGAUCACCCAUGUAGCAGGAUAUCCAAGCCGGU
- apparent Kd [1]: 7.25 nM
- apparent Kd [2]: 21.2 nM

Sequence: CCGUAGUACUGGGAUCCGGGCCUACAUGAGGAUCACCCAUGUCAGGAUAUACGCGAGAUAAAUACGUAGAAGGGACACAGAUGA
- apparent Kd [1]: 19.7 nM
- apparent Kd [2]: 33.1 nM

Sequence: CCUAAACAUGAGGAUCACCCAUGUGAGGAUAUGAUGCGAAUAAAGAAAGAAGAAAGCAUCAGAAGGCACAUAGG
- apparent Kd [1]: 173 nM
- apparent Kd [2]: 270 nM

Sequence: CCUAAGCGAAUCAAGAUGGAUAGAACAUGAGGAUCACCCAUGUAGGAUAUGCUACACAAAGUGUAGCAGAAGGACAAGCUUAGG
- apparent Kd [1]: 25.9 nM
- apparent Kd [2]: 40.5 nM

Sequence: CCUAAGGAGGCAGGAUAUAGUGUGGUGGCCGGGCUCCCACGGCGAGCGGCACUAGAAGGGUCGUUACAUGAGGAUCACCCAUGU
- apparent Kd [3]: 12.7 nM
- apparent Kd [4]: 11.6 nM

Sequence: CCUAGAUAGGGAGGAUAUCACGACCAUCCCGGCGAUCCAACUACAUGAGGAUCACCCAUGUGGUGUGAGAAGGCCCAAUAAUAG
- apparent Kd [1]: 220 nM
- apparent Kd [2]: 75.4 nM

Sequence: CCUAGUCACUCACAUGAGGAUCACCCAUGUCGGUGCCGCCGACAGGAUAUCUAAAUGUAAAAUCUAGAGAAGGGUCGAACCAUC
- apparent Kd [3]: 455 nM
- apparent Kd [4]: 609 nM

Sequence: CCUAGUUGGUAAGGAUAUCCUACACUAUUCUGACCCGUGCAAGCUACAUGAGGAUCACCCAUGUAGGAGAAGGUGCGUCAACGU
- apparent Kd [1]: 6.97 nM
- apparent Kd [2]: 6.82 nM

Sequence: CCUCCACAUGAGGAUCACCCAUGUCAGGAUAUCGUGUGUGCUUUUUCGGUCUUUCGUGCGAGAAGGGACGUCUG
- apparent Kd [1]: 27.6 nM
- apparent Kd [2]: 26.7 nM

Sequence: CCUCCACAUUAGGAUAUCGUCACAGAAAUGUGACGAGAAGGAAUGACAUGAGGAUCACCCAUGUUAACGUGAUG
- apparent Kd [1]: 34.4 nM
- apparent Kd [2]: 195 nM

Sequence: CCUCCGUAUGAGGAUAUCGUCCAGGAAACUGGACGAGAAGGCAUGACAUGAGGAUCACCCAUGUUAACGUGAUG
- apparent Kd [1]: 19.8 nM
- apparent Kd [2]: 52.1 nM

Sequence: CCUCGACAUGAGGAUCACCCAUGUCAGGAUAUUGUGUCUCGGGUUUUUUACCGUUAGGCAAGAAGGGAUGUGUG
- apparent Kd [1]: 22.1 nM
- apparent Kd [2]: 23.2 nM

Sequence: CCUCGGUAGACAGGAUAUCCUUACAUGAGGAUCACCCAUGUAGCAAGACAUGGAGAAGGGUCACUGUGGGUAAAAGCGCAUAUC
- apparent Kd [3]: 225 nM
- apparent Kd [4]: 14 nM

Sequence: CCUCUACAUGAGGAUCACCCAUGUGAGGAUAUCUCGGAGCAGCCAAUUAAAGCGCUCCAGAGAAGGCACGUGUA
- apparent Kd [1]: 17.9 nM
- apparent Kd [2]: 25.2 nM

Sequence: CCUCUACAUGAGGAUCACCCAUGUGAGGAUAUGCGAGGCGCGCCCGAUAGGCGCGCCGGUAGAAGGCAUGUGGU
- apparent Kd [1]: 23.5 nM
- apparent Kd [2]: 50.5 nM

Sequence: CCUGAGUCAGGAUAUUGUACCAGUCUAAAACCAGACUGACCCAAGAAGGGACAUGAGGAUCACCCAUGUGAAAA
- apparent Kd [1]: 30.2 nM
- apparent Kd [2]: 25.5 nM

Sequence: CCUGUGUGAGGAUAUCUACGCCAUGUCUUUGACAUGGCGCAAGAGAAGGCACAUGAGGAUCACCCAUGUACUUC
- apparent Kd [1]: 22.6 nM
- apparent Kd [2]: 135 nM

Sequence: CCUUCGUGAGGAUAUCAUAGACAGCUCUCAGAAAUGGUCAAUGAGAAGGCACAUGAGGAUCACCCAUGUGGGUC
- apparent Kd [1]: 56.3 nM
- apparent Kd [2]: 198 nM

Sequence: CCUUUACAUGAGGAUCACCCAUGUCAGGAUAUCCUGUUGUGUUGUCUCGGGCGACACAUGAGCCAGGAGAAGGGACGAAGGGAA
- apparent Kd [1]: 41.7 nM
- apparent Kd [2]: 68.1 nM

Sequence: CGAAGUACGUAAGGAUAUACCGUGAGGACAACGGUAGAAGGUACAACAACAUGAGGAUCACCCAUGUGGACCUCUCGGCGUUGU
- apparent Kd [1]: 394 nM
- apparent Kd [2]: 617 nM

Sequence: CGAGAAAUCGUAGGAUAUGGUGAUGUACAUGAGGAUCACCCAUGUCCGUCUUCUCUCACAAGAUGCCAGAAGGACGAUUUCUGG
- apparent Kd [3]: 712 nM
- apparent Kd [4]: 122 nM

Sequence: CGAGGACAUGAGGAUCACCCAUGUAGCUACAAAAUGCAGCGACAGGAUAUCCUCUGGUUCCCAUAGGAGAAGGGUCAAACCUUG
- apparent Kd [3]: 26.8 nM
- apparent Kd [4]: 47.5 nM

Sequence: CGAGGUGGAGUGAGGAUAUCGUGUUCGAAAGAACGUGAGAAGGCACAUGAGGAUCACCCAUGUGAUUCAGCUCG
- apparent Kd [1]: 24.6 nM
- apparent Kd [2]: 69.4 nM

Sequence: CGAUAAAGGUGAGGAUAUGAGAAUAGAAAGAAAUCAGAAGGCACACAUGAGGAUCACCCAUGUGAGUUCUUGAGAUUACAUGGU
- apparent Kd [1]: 14.9 nM
- apparent Kd [2]: 15.1 nM

Sequence: CGAUAGUGUCGUUAUCCGUAGCGAACAUGAGGAUCACCCAUGUAGGAUAUGUUACUAAACUAGUAACAGAAGGGCGUGAGUCUU
- apparent Kd [1]: 129 nM
- apparent Kd [2]: 161 nM

Sequence: CGAUAUAUGAAGGGCGAAAACGCACAUGAGGAUCACCCAUGUAGAAGGCGAUCCGCAACGCGGAUCGAGGAUAUAUAGUAUACA
- apparent Kd [1]: 21.1 nM
- apparent Kd [2]: 23 nM

Sequence: CGAUAUGAUGCAGGAUAUCUAUCUUGAAUGAGGAGAGAAGGGCAAAGGGAGACAUAAGCCUUAUUACAUGAGGAUCACCCAUGU
- apparent Kd [1]: 13.3 nM
- apparent Kd [2]: 11.3 nM

Sequence: CGAUCCCUGUAGAAGGGAGCACCGCAAAACGUGAACCGGUCGCACCGGUGCUUAGGAUAUACAUGAGGAUCACCCAUGUAAAGG
- apparent Kd [1]: 15.3 nM
- apparent Kd [2]: 20.2 nM

Sequence: CGAUUUACUGAGGAUAUUGCAUCACCCGACUGAUAAGAAGGCAGAACAUGAGGAUCACCCAUGUGGGUACUCAC
- apparent Kd [1]: 80.5 nM
- apparent Kd [2]: 91.1 nM

Sequence: CGCAAACAUGAGGAUCACCCAUGUCAUUGUGGUCAAGGAUAUGGGUUCCUAAAUGGAACACCAGAAGGUGAAAAGA
- apparent Kd [3]: 164 nM
- apparent Kd [4]: 33.5 nM

Sequence: CGCAAGGAUACAUGAGGAUCACCCAUGUCAGAAAGGGUAAUCAGAAGGUACAAUUAGAGAUAGAGUAAGGAUAUGAAAUUUGCG
- apparent Kd [3]: 966 nM
- apparent Kd [4]: 313 nM

Sequence: CGCAAUAUACAGAAGGAGUUAUUUAGAGGUUUACUAGGAUAUGUUCACAUGAGGAUCACCCAUGUCAUAUGGUUUUUUAUUGCG
- apparent Kd [1]: 10.1 nM
- apparent Kd [2]: 8.96 nM

Sequence: CGCACGAGGCAAGGAUAUGCUGACAUGAGGAUCACCCAUGUGAGCAUGGGUCUGGUACGGGAUCAGCAGAAGGUGCACCGAGGU
- apparent Kd [1]: 18.5 nM
- apparent Kd [2]: 18.8 nM

Sequence: CGCACUAUACAUGAGGAUCACCCAUGUUAUUAUGAGAUAGUCAGAAGGCAUUGUUUGUGAAAUUAUGAGGAUAUGAAUAGUGCG
- apparent Kd [3]: 146 nM
- apparent Kd [4]: 79.3 nM

Sequence: CGCCAAUUGGCACAGGAUAUGAGCAUGCUCACAUGAGGAUCACCCAUGUGAUUACCAACGCAAAAUCAGAAGGGUGCCCUCGUCA
- apparent Kd [3]: 147 nM
- apparent Kd [4]: 97.1 nM

Sequence: CGCCAUCCCGUUGGCGUGAGGAUACCAGAAGGGACGAUCUCACAUGAGGAUCACCCAUGUUAUAGUCAGGAUAUGGGUUCAUCA
- apparent Kd [3]: 135 nM
- apparent Kd [4]: 14.2 nM

Sequence: CGCCGCACCGGCCUGCGGCAGGGUCAGGAUAUACAUGAGGAUCACCCAUGUGAACGGUGCCCUAUGUAGAAGGGACGAAAAGAA
- apparent Kd [1]: 22.8 nM
- apparent Kd [2]: 37.5 nM

Sequence: CGCCUCAGUUCAGGAUAUGUAUGGGUCUAACGAACAGAAGGGAACAUGAGGAUCACCCAUGUAAAUAGGGCCAAAGGCUUGAUA
- apparent Kd [1]: 35.8 nM
- apparent Kd [2]: 208 nM

Sequence: CGCGAACAUGAGGAUCACCCAUGUGAAAAACACAGAGGAUAUGUCGCAUGCGUGUAAAAGACAGAAGGCUGUCGCG
- apparent Kd [3]: 45.5 nM
- apparent Kd [4]: 21.9 nM

Sequence: CGCGGACAAGAGAAGGCCAGACCUCGGAACUUGAGGCACCGCUAGGCAUGGAGGAUAUCUUGACAUGAGGAUCACCCAUGUACA
- apparent Kd [3]: 86.3 nM
- apparent Kd [4]: 18.1 nM
